According to ChEMBL document CHEMBL4014299, “Synthesis and anti-HIV activities of unsymmetrical long chain dicarboxylate esters of dinucleoside reverse transcriptase inhibitors” (Bioorg Med Chem Lett, 2017):

Legend:
Assay type in all cases: cell-based
[1] = Inhibition of HIV1 3B […] reverse transcriptase infected in human P4R5 MAGI cells assessed as reduction in viral infection after 2 hrs by Galacto-Star beta-galactosidase reporter gene assay; conditions: Human immunodeficiency virus 1, 3B
Procedure, shortened: (§1)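 Single-round infection against cell-free virus: compounds, virus and target cells incubated together 2 h, cells washed, then cultured a further 48 h. Infection read as HIV-LTR-driven galactosidase expression; EC50 = 50% effective concentration. Line 2 uses the X4 (lymphocytotropic) strain, line 3 the R5 (monocytotropic) strain. DMSO served as negative control and dextran sulfate as positive control. Triplicate (n = 3).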

[2] = Inhibition of HIV1 BaL […] reverse transcriptase infected in human P4R5 MAGI cells assessed as reduction in viral infection after 2 hrs by Galacto-Star beta-galactosidase reporter gene assay; conditions: Human immunodeficiency virus 1, BaL; procedure, shortened: as §1
[3] = Cytotoxicity against human P4R5 MAGI cells after 2 hrs by MTT assay
Procedure, shortened: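 Cytotoxicity to target cells by MTT assay, giving CC50 (50% toxic concentration). Run in triplicate (n = 3).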

Structure (SMILES) | EC50 [1] [µM] | EC50 [2] [µM] | CC50 at 2 h [3] [µM]
Cc1cn([C@H]2C[C@H](N=[N+]=[N-])[C@@H](COC(=O)CCCCCCC(=O)OC[C@H]3O[C@@H](n4cc(C)c(=O)[nH]c4=O)C[C@@H]3N=[N+]=[N-])O2)c(=O)[nH]c1=O | 0.2 | < 0.15 | > 148
Cc1cn([C@H]2C[C@H](F)[C@@H](COC(=O)CCC(=O)OC[C@@H]3O[C@H](n4ccc(N)nc4=O)CS3)O2)c(=O)[nH]c1=O | 44.5 | 42.2 | > 180
Cc1cn([C@H]2C[C@H](N=[N+]=[N-])[C@@H](COC(=O)CCC(=O)OC[C@H]3O[C@@H](n4cc(C)c(=O)[nH]c4=O)C[C@@H]3N=[N+]=[N-])O2)c(=O)[nH]c1=O | 14 | 68.1 | > 162
Cc1cn([C@H]2C[C@H](F)[C@@H](COC(=O)CCCCCCCCCCCCC(=O)O)O2)c(=O)[nH]c1=O | 1.8 | 0.55 | > 61
Cc1cn([C@H]2C[C@H](F)[C@@H](COC(=O)CCCCCCCCCCCCC(=O)OC[C@@H]3O[C@H](n4cc(F)c(N)nc4=O)CS3)O2)c(=O)[nH]c1=O | 0.047 | 0.075 | > 42
Cc1cn([C@H]2C[C@H](N=[N+]=[N-])[C@@H](COC(=O)CCC(=O)OC[C@H]3O[C@@H](n4cc(C)c(=O)[nH]c4=O)C[C@@H]3F)O2)c(=O)[nH]c1=O | 14.7 | 17.5 | > 168
Cc1cn([C@H]2C[C@H](F)[C@@H](COC(=O)CCC(=O)OC[C@H]3O[C@@H](n4cc(C)c(=O)[nH]c4=O)C[C@@H]3F)O2)c(=O)[nH]c1=O | 3.7 | 3 | > 175
Cc1cn([C@H]2C[C@H](F)[C@@H](COC(=O)CCCCCCCCCCCCC(=O)OC[C@@H]3O[C@H](n4ccc(N)nc4=O)CS3)O2)c(=O)[nH]c1=O | 0.1 | 0.07 | > 43
Nc1ccn([C@@H]2CS[C@H](COC(=O)CCCCCCC(=O)OC[C@@H]3O[C@H](n4ccc(N)nc4=O)CS3)O2)c(=O)n1 | 26.6 | 4.7 | > 168
Cc1cn([C@H]2C[C@H](F)[C@@H](COC(=O)CCCCCCC(=O)OC[C@H]3O[C@@H](n4cc(C)c(=O)[nH]c4=O)C[C@@H]3F)O2)c(=O)[nH]c1=O | 0.4 | 0.5 | > 160
Nc1ccn([C@@H]2CS[C@H](COC(=O)CCCCCCCCCCCCC(=O)OC[C@@H]3O[C@H](n4cc(F)c(N)nc4=O)CS3)O2)c(=O)n1 | 0.18 | 0.073 | > 43
Cc1cn([C@H]2C[C@H](N=[N+]=[N-])[C@@H](COC(=O)CCC(=O)OC[C@@H]3O[C@H](n4ccc(N)nc4=O)CS3)O2)c(=O)[nH]c1=O | 16.1 | 19.2 | > 173
Cc1cn([C@H]2C[C@H](F)[C@@H](CO)O2)c(=O)[nH]c1=O [ALOVUDINE] | 0.8 | 3.3 | > 410
Nc1nc(=O)n([C@@H]2CS[C@H](CO)O2)cc1F [EMTRICITABINE] | 1.9 | 0.7 | > 200
Nc1ccn([C@@H]2CS[C@H](CO)O2)c(=O)n1 [LAMIVUDINE] | 32.7 | 11.3 | 80.3
Cc1cn([C@H]2C[C@H](N=[N+]=[N-])[C@@H](CO)O2)c(=O)[nH]c1=O [ZIDOVUDINE] | 34.4 | 129 | > 374
